The subject of data set [1] is parental and 5-FU-resistant SW480 cell lines. Description: Spheroid growth of parental and 5-FU-resistant SW480 lines. The following applies: spheroids. In kind it is cell-based, human. In short, it runs like this:
(§1)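 SW480 cells were seeded on solidified Matrigel in RPMI-1640 spheroid medium containing 20 ng/mL EGF, 20 ng/mL FGF, heparin, N-2 supplement and penicillin/streptomycin. Seeding was 1,000 cells/well (96-well) or 5,000 cells/well (24-well). Test compound was added in medium and cultures were grown 7 days at 37 °C with 5% CO2. Spheroids were imaged by phase contrast (some stained with crystal violet), and small objects excluded before area analysis.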

In a further data set the target is T1, ALDH1B1 (Homo sapiens, UniProt P30837).
T1 sequence (P30837 18-517): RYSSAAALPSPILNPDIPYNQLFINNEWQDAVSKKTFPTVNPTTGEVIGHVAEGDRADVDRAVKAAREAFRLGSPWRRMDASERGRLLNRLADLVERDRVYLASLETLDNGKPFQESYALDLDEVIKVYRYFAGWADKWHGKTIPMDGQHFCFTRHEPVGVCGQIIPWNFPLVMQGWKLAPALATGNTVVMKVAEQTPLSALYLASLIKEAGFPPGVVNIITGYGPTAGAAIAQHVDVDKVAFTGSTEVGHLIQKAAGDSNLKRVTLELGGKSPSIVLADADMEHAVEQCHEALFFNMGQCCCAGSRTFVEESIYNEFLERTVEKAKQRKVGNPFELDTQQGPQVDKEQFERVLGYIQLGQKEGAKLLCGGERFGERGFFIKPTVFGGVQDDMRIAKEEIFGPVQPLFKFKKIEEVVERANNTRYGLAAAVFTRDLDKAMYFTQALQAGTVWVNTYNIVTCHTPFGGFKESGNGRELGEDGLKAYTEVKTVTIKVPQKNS
Description: ALDEFLUOR assay, ALDH1B1 transiently expressed in ALDH1A3-/- A375 cells. The following applies: flow cytometry. In kind it is cell-based. In short, it runs like this:
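ALDH1A3-knockout A375 cells were grown 24 h, then transfected with empty pCMV6, pCMV6-GFP (to estimate transfection efficiency) or pCMV6-ALDH1B1. Medium was changed at 24 h and cells grown another 24 h. Trypsinized cells in ALDEFLUOR buffer were exposed to test compound for 15 min at 37 °C with 5% CO2, then to ALDEFLUOR reagent for 30 min. Live single cells (DAPI gating) were analysed by flow cytometry; read-out is % of cells outside the negative-control gate (ALDEFLUOR vs SSC-A).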

In data set [2] the target is T2, endogenous ALDH1B1 in live SW480 cells (Homo sapiens, UniProt P30837).
T2 sequence (P30837 18-517): T1 sequence (P30837 18-517)
Description: Cellular thermal shift assay. In kind it is binding. The following applies: 10 µM, 1 hour. In a few lines:
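SW480 cells were grown in 15-cm dishes, trypsinized at about 80% confluence, and kept live in the incubator for 1 h. Cells were then pelleted at 480 x g for 5 min, washed with PBS and resuspended in PBS with protease inhibitors. Total protein per lane was checked on stain-free gels alongside immunoblotting of ALDH1B1.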

In a further data set the test system is SW480 cells. Description: Thermal proteome profiling. The following applies: 2 µM, 1 hour; cutoffs ΔTm ≥ 1.5 °C and P < 0.05. In kind it is binding, human.
For data set [3], the system named is colorectal tumor PDO lines. Description: Patient-derived organoid viability. The conditions noted are these: seven days treatment; CTO1-CTO4. In kind it is cell-based, human. In short, it runs like this: (§2)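 Organoids (wild-type colon or colorectal tumour) were dissociated with TrypLE plus 10 µM Y-27632. They were plated as 10-µL BME-2 domes at 1,000 cells/µL in WENR medium with 10 µM Y-27632 and 2.5 µM CHIR99021, and grown 3–5 days. Test compound at varying concentrations in WENR was then given for 7 days. Viability was read as resazurin metabolism with 10% Alamar Blue: 4 h for tumour PDOs, 6 h for wild-type PDOs, at 37 °C in the dark.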

A further data set relates to wild-type colon PDOs. Description: Patient-derived organoid viability. In kind it is cell-based, human. The following applies: seven days treatment; compared with tumor PDOs. In short, it runs like this:
as §2

Data set [4] relates to ALDH1B1 variants (E124G/N457G and V173I/N457G). Description: Inhibitor resistance of ALDH1B1 mutants. In kind it is biochemical, human. In a few lines:
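A375 ALDH1A3-knockout cells were transfected (3:1 DNA:FuGENE HD) with wild-type or mutant pCMV6-ALDH1B1 and grown 48 h. Cells in ALDEFLUOR buffer received ALDEFLUOR reagent. Within 10 s, aliquots were moved to tubes holding DMSO, DEAB (1.5 mM stock in EtOH) or test compound (100 µM or 10 µM stocks in DMSO). Tubes were incubated 30 min at 37 °C, cells pelleted, and analysed by flow cytometry.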

The test system of data set [5] is E124G/N457G mutant-expressing cells. In kind it is cell-based, human. In a few lines: as §1
The target in data set [6] is T3, ALDH1B1 (aldehyde dehydrogenase 1B1), human recombinant, mitochondria-targeting sequence removed (human), P30837.
T3 chain: T1 sequence (P30837 18-517)
Description: crystal structure. The following applies: remark: other sources report otherwise.

From publication PMC9529790 (Nature chemical biology, 2022) come the findings set out here.

Consider `O=c1[nH]cc(F)c(=O)[nH]1` [5-FU], for which the “loss of sensitivity of 5-FU-resistant SW480 line versus parental line” value in data set [1] is given as “approximately 20 fold”.

As to `CCN(CC)c1ccc(C=O)cc1` [DEAB, N,N-diethylaminobenzaldehyde], the “cellular ALDH1B1 activity (ALDEFLUOR signal)” value on ALDH1B1 is “abrogated”.

`COc1cc(Cl)ccc1C1=CN(c2ccc(-c3ccccc3OC)cc2)C2=NCCCN12.O=CO` [IGUANA-1]: in data set [2], the “thermal stabilization of ALDH1B1” value is listed as “stabilizes endogenous ALDH1B1”. Besides, in the data set with SW480 cells, the “inhibitor-dependent change in thermal stability (ΔTm), proteome-wide” value was “largest inhibitor-dependent increase in thermal stability”. The “growth of colorectal adenocarcinoma PDOs” value in data set [3] is given as “inhibit the growth of each line”. In addition, the “sensitivity of wild-type colon PDOs” value in the data set with wild-type colon PDOs was “less sensitive”. In addition, the “inhibitor sensitivity of ALDH1B1 variants” value in [4] is listed as “markedly reduced inhibitor sensitivity”. For the same molecule, the “resistance of mutant-expressing spheroid cultures versus wild-type ALDH1B1” value in data set [5] is reported as “more resistant”.

B1: ALDH1B1 (aldehyde dehydrogenase 1B1), human recombinant, mitochondria-targeting sequence removed, P30837 18-517 (enzyme)
chain: T1 sequence (P30837 18-517)
For the molecule B1, the stoichiometry N in data set [6] was found to be 4.
